In ChEMBL document CHEMBL1828629, “Identification of a non-phosphorylated, cell permeable, small molecule ligand for the Stat3 SH2 domain” (Bioorg Med Chem Lett, 2011):
Blank lines part the entries; values can stand above or below the compound they belong to. The source made the active and inactive calls. The calls are words filed in the database; no cut-off is given here.

What was measured:
[1] = Cytotoxicity against human JJN-3 cells after 72 hrs by MTS assay; format: functional, cell-based; conditions: JJN-3, 72 h
DU-145 = assay: Cytotoxicity against human DU145 cells after 72 hrs by MTS assay; format: functional, cell-based; conditions: DU-145, 72 h
[2] = Cytotoxicity against human MDA468 cells after 72 hrs by MTS assay; format: functional, cell-based; conditions: MDA-MB-468, 72 h
[3] = Lipophilicity, log P of the compound; format: physicochemical; conditions: octanol/water
[4] = Solubility of the compound in water; format: physicochemical; conditions: buffer
[5] = target: T1, Signal transducer and activator of transcription 3 (Homo sapiens, UniProt P40763); assay: Inhibition of STAT3 using fluorescent probe 5-carboxyfluorescein-GpYLPQTV-NH2 after 15 mins by fluorescence polarisation assay
[6] = target: T2, Signal transducer and activator of transcription 3 (Mus musculus, UniProt P42227); assay: Inhibition of STAT3 in mouse NIH3T3/vSrc nuclear extract assessed as disruption of the Stat3-DNA complex pre-incubated for 30 mins by EMSA analysis
Method in brief: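 NIH3T3/vSrc nuclear extracts were pre-incubated with a range of compound concentrations for 30 min at room temperature. They were then incubated with 32P-labelled hSIE probe (c-fos m67 variant) for 30 min at 30 °C and resolved by EMSA. Stat3 DNA-binding bands were quantified as percent of control, and IC50 was derived from those plots.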

[7] = target: T3, Signal transducer and activator of transcription 1 (Mus musculus, UniProt P42225); assay: Inhibition of mouse STAT1 using fluorescent probe 5-carboxyfluorescein-GpYLPQTV-NH2 after 30 mins by fluorescence polarisation assay
T3 sequence (P42225 whole entry): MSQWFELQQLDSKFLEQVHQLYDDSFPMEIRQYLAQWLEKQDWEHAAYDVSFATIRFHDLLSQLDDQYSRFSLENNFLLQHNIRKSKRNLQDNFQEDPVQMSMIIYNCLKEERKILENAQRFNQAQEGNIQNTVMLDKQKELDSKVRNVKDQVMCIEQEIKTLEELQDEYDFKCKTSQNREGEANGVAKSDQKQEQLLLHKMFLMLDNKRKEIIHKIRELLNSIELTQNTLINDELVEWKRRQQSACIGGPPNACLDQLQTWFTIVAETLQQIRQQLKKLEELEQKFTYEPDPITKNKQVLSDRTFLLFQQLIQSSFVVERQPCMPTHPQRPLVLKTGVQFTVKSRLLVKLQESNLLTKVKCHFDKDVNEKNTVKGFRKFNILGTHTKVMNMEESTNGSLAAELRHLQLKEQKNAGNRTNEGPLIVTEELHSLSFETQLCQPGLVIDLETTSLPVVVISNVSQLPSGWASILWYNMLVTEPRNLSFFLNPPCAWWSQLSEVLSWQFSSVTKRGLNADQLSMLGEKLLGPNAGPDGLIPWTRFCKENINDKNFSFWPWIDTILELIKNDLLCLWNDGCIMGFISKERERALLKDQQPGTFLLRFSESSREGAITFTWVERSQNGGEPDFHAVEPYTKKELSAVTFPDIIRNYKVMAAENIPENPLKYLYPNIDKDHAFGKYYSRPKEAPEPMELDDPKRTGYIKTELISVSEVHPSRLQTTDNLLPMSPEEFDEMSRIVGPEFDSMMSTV

[8] = target: T1, Signal transducer and activator of transcription 3; assay: Inhibition of STAT3 phosphorylation in human MDA468 cells at 100 uM after 24 hrs by Western blotting; format: cell-based; conditions: MDA-MB-468
Method in brief: (§1)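 Intact MDA-468 or JJN3 cells were treated for 24 h, with DMSO as the untreated control. Cells were lysed in Tris-HCl/EDTA/1% NP-40/150 mM NaCl for 30 min on ice, freeze-thawed once at −80 °C and centrifuged at 12000g for 15 min. Whole-cell lysates were run on 6.5–15% SDS-PAGE and immunoblotted for pY705Stat3 and total Stat3.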

[9] = target: T2, Signal transducer and activator of transcription 3; assay: Inhibition of mouse STAT3 SH2 domain using fluorescent probe 5-carboxyfluorescein-GpYLPQTV-NH2 after 30 mins by fluorescence polarisation assay
[10] = Inhibition of mouse STAT5 using fluorescent probe 5-carboxyfluorescein-GpYLPQTV-NH2 after 30 mins by fluorescence polarisation assay
[11] = target: T1, Signal transducer and activator of transcription 3; assay: Inhibition of STAT3 phosphorylation in human JJN-3 cells at 100 uM after 24 hrs by Western blotting; format: cell-based; method in brief: as §1
[12] = target: T1, Signal transducer and activator of transcription 3; conditions: MDA-MB-468, 20 uM
[13] = target: T1, Signal transducer and activator of transcription 3; conditions: JJN3, 20 uM
[14] = target: T1, Signal transducer and activator of transcription 3; conditions: JJN-3, 20 uM
[15] = target: T1, Signal transducer and activator of transcription 3; conditions: MDA-MB-468, 20 uM; remark: listed apart in the source
[16] = target: T1, Signal transducer and activator of transcription 3; conditions: MDA-MB-468, 20 uM; remark: listed apart in the source
[17] = target: T1, Signal transducer and activator of transcription 3; conditions: MDA-MB-468, 20 uM; remark: listed apart in the source
[18] = target: T1, Signal transducer and activator of transcription 3; conditions: JJN3, 20 uM; remark: listed apart in the source
[19] = target: T1, Signal transducer and activator of transcription 3; conditions: JJN3, 20 uM; remark: listed apart in the source

T1 sequence (P40763 whole entry): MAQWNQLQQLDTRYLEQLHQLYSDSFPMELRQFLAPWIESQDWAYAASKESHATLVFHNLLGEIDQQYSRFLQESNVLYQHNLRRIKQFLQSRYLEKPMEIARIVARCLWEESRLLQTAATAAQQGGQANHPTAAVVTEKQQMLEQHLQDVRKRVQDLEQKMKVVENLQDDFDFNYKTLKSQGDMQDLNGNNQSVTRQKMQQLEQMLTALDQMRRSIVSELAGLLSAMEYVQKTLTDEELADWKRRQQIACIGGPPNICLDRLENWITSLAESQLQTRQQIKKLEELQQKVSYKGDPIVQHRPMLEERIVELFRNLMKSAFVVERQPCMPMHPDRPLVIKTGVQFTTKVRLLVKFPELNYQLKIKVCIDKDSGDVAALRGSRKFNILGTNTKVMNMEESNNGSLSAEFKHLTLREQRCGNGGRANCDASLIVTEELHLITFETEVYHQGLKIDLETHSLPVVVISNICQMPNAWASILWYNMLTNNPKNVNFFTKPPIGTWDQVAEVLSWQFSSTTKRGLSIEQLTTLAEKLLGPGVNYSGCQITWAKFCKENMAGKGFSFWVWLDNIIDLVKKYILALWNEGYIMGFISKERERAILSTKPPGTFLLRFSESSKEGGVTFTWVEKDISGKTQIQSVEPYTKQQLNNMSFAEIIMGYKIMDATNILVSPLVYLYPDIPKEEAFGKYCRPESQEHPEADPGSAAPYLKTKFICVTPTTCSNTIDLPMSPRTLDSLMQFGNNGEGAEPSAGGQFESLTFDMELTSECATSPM
T2 sequence (P42227 whole entry): as the sequence (P40763 whole entry) above, with E760D counted along it

Structure (SMILES): CN(CC(=O)N(Cc1ccc(C2CCCCC2)cc1)c1ccc(C(=O)O)c(O)c1)S(=O)(=O)c1cccc2ccccc12
- EC50 [1]: 106 µM
- EC50 (DU-145): 74.5 µM
- EC50 [2]: 46.5 µM
- logP [3]: 5.95
- solubility [4]: Insoluble

Structure (SMILES): CN(CC(=O)N(Cc1ccc(C2CCCCC2)cc1)c1ccc(C(=O)O)c(O)c1)S(=O)(=O)c1cn(C)cn1
- Ki [5]: > 100 µM
- IC50 [6]: > 300 µM

Structure (SMILES): CN(CC(=O)N(Cc1ccc(C2CCCCC2)cc1)c1ccc(C(=O)O)c(O)c1)S(=O)(=O)c1c(F)c(F)c(F)c(F)c1F
- inhibition [12]: Active
- EC50 [1]: 16.7 µM
- inhibition [13]: Active
- inhibition [14]: Active
- inhibition [15]: Active
- inhibition [16]: Active
- inhibition [17]: Active
- solubility [4]: soluble
- inhibition [18]: Active
- inhibition [19]: Active

Results, then the compound that gave them:

- Ki [5]: 6.2 µM
- IC50 [6]: 65.4 µM
Structure (SMILES): CN(CC(=O)N(Cc1ccc(C2CCCCC2)cc1)c1ccc(C(=O)O)c(O)c1)S(=O)(=O)c1ccc(-c2ccccc2)cc1

- Ki [7]: > 25 µM
- inhibition [8]: Active
- Ki [9]: 15 µM
- Ki [10]: > 25 µM
- inhibition [11]: Active
Structure (SMILES): Cc1ccc(S(=O)(=O)N(C)CC(=O)N(Cc2ccc(C3CCCCC3)cc2)c2ccc(C(=O)O)c(O)c2)cc1

- IC50 [6]: 67.4 µM
Structure (SMILES): COc1ccc(S(=O)(=O)N(C)CC(=O)N(Cc2ccc(C3CCCCC3)cc2)c2ccc(C(=O)O)c(O)c2)cc1

- IC50 [6]: > 300 µM
Structure (SMILES): CN(CC(=O)N(Cc1ccc(C2CCCCC2)cc1)c1ccc(C(=O)O)c(O)c1)S(=O)(=O)c1ccc(F)cc1
